Results from ChEMBL document CHEMBL1949593, “Stilbene-chalcone hybrids: design, synthesis, and evaluation as a new class of antimalarial scaffolds that trigger cell death through stage specific apoptosis” (J Med Chem, 2012).
The source made the active and inactive calls. The calls are words filed in the database; no cut-off is given here.

Experiments:
Plasmodium falciparum [1] = assay: Induction of apoptosis in ring stage chloroquine-sensitive Plasmodium falciparum 3D7 assessed as chromatin condensation at 10 uM at 18 hrs by Hoechst 33342 staining; format: functional, organism-based
Plasmodium falciparum [2] = assay: Growth inhibition of chloroquine-sensitive Plasmodium falciparum 3D7 schizonts at 10 uM treated for 8 hrs following washout incubated for 48 hrs in drug free medium by Giemsa staining; format: functional, organism-based
Method in brief: (§1)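 Highly synchronized 3D7 cultures were exposed by stage: rings 48 h, trophozoites 24 h, schizonts 8 h. After a media wash, cultures grew 48 h in drug-free complete RPMI, in triplicate. Giemsa smears were read by counting 3000 cells per stage; pycnotic parasites were scored nonviable. Inhibition is percent of drug-free control.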

Plasmodium falciparum [3] = assay: Antimalarial activity against chloroquine-sensitive Plasmodium falciparum 3D7 assessed as inhibition of schizonts growth at 10 uM treated for 8 hrs followed by washout measured after 48 hrs by Giemsa staining; format: functional, organism-based
Method in brief: (§2)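 Highly synchronized 3D7 schizonts were exposed to drug for 8 h under normal culture conditions, alongside untreated controls. After a media wash, cultures were incubated for 48 h with or without drug. Giemsa-stained thin smears were examined microscopically for parasitemia and stage, and compared with control.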

Plasmodium falciparum [4] = assay: Growth inhibition of chloroquine-sensitive Plasmodium falciparum 3D7 trophozoites at 10 uM treated for 24 hrs followed by washout measured after 48 hrs by Giemsa staining; format: functional, organism-based; method in brief: as §1
Plasmodium falciparum [5] = assay: Induction of apoptosis in chloroquine-sensitive Plasmodium falciparum 3D7 trophozoites assessed as chromatin condensation at 10 uM at 18 hrs by Hoechst 33342 staining; format: functional, organism-based
Method in brief: (§3)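 3D7 trophozoite cultures were treated 18 or 24 h, and ring cultures 24, 42 or 48 h. Parasites were stained with Hoechst 33342 for 10 min at room temperature, washed with PBS, and smeared. Condensed or fragmented chromatin (blue, 460 nm) was viewed by fluorescence microscopy.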

Plasmodium falciparum [6] = assay: Induction of internucleosomal fragmentation in ring stage chloroquine-sensitive Plasmodium falciparum 3D7 at 10 uM at 24 hrs by Hoechst 33342 staining; format: functional, organism-based; method in brief: as §3
Plasmodium falciparum [7] = assay: Antimalarial activity against ring stage chloroquine-sensitive Plasmodium falciparum 3D7 infected in human O positive erythrocytes after 48 hrs by SYBR green 1 fluorescence assay; format: functional, organism-based; conditions: 3D7, 48 h
Method in brief: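 P. falciparum 3D7 in O+ human erythrocytes in complete RPMI with Albumax at 37 °C under 5% O2/5% CO2. Culture was sorbitol-synchronized to rings and plated at 2% hematocrit, 1% parasitemia. Drug range was 0–100 μM with 0.4% final DMSO, in triplicate. After 48 h, SYBR Green I fluorescence was read (ex 497/em 520 nm). IC50 was taken by visual matching of 50% growth inhibition.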

Plasmodium falciparum [8] = assay: Growth inhibition of ring stage chloroquine-sensitive Plasmodium falciparum 3D7 at 10 uM treated for 48 hrs following washout incubated for 48 hrs in drug free medium by Giemsa staining; format: functional, organism-based; method in brief: as §1
Plasmodium falciparum [9] = assay: Induction of apoptosis in chloroquine-sensitive Plasmodium falciparum 3D7 trophozoites assessed as nuclear condensation at 10 uM at 18 hrs by Giemsa staining; format: functional, organism-based
Plasmodium falciparum [10] = assay: Antimalarial activity against chloroquine-sensitive Plasmodium falciparum 3D7 assessed as merozoites egress at 10 uM treated for 8 hrs followed by washout measured after 48 hrs by Giemsa staining; format: functional, organism-based; method in brief: as §2
Plasmodium falciparum [11] = assay: Inhibition of RBC invasion of chloroquine-sensitive Plasmodium falciparum 3D7 schizonts at 10 uM treated for 8 hrs followed by washout measured after 48 hrs by Giemsa staining; format: functional, organism-based; method in brief: as §2
[12] = Resistance index, ratio of IC50 for ring stage chloroquine-resistant Plasmodium falciparum Dd2 to IC50 for ring stage chloroquine-sensitive Plasmodium falciparum 3D7; format: functional
Plasmodium falciparum [13] = assay: Growth inhibition of chloroquine-sensitive Plasmodium falciparum 3D7 schizonts at 10 uM treated for 8 hrs following washout incubated for 48 hrs in drug free medium by SYBR green 1-based fluorescence assay; format: functional, organism-based
Method in brief: (§4)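 Stage-specific exposure of synchronized 3D7: rings 48 h, trophozoites 24 h, schizonts 8 h. Drug was removed by media wash and cultures grew 48 h drug-free, in a separate triplicate set. Growth was read by SYBR Green I fluorescence and expressed as percent inhibition relative to drug-free control.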

[14] = Therapeutic index, ratio of IC50 for […] cells to IC50 for ring stage chloroquine-sensitive Plasmodium falciparum 3D7; format: cell-based; conditions: mouse, read-out: Ratio IC50
Method in brief: (§5)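 HeLa or L929 fibroblasts were seeded at 10^4 cells per well in RPMI with 10% FBS, left overnight, then exposed 24 h at 37 °C, 5% CO2. MTT was added for 3 h; formazan was dissolved in DMSO and read at 570 nm. IC50 came from dose–response curves. Index = IC50(mammalian)/IC50(Pf 3D7, SYBR Green assay).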

[15] = Resistance index, ratio of IC50 for ring stage chloroquine-resistant Plasmodium falciparum INDO to IC50 for ring stage chloroquine-sensitive Plasmodium falciparum 3D7; format: functional
[16] = Therapeutic index, ratio of IC50 for human HeLa cells to IC50 for ring stage chloroquine-sensitive Plasmodium falciparum 3D7; format: cell-based; conditions: read-out: Ratio IC50; method in brief: as §5
Plasmodium falciparum [17] = assay: Induction of apoptosis in chloroquine-sensitive Plasmodium falciparum 3D7 trophozoites assessed as disruption of mitochondrial membrane potential at 10 uM by JC-1 staining; format: functional, organism-based
Method in brief: (§6)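 3D7 ring cultures were treated 24, 42 or 48 h, and trophozoite cultures 18 or 24 h. Parasites were stained with JC-1 for 20 min at 37 °C and viewed as wet mounts by fluorescence microscopy. Red-orange aggregate signal (590 nm) indicates intact ΔΨm; green monomer signal (525 nm) indicates dissipation.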

Plasmodium falciparum [18] = assay: Growth inhibition of ring stage chloroquine-sensitive Plasmodium falciparum 3D7 at 10 uM treated for 48 hrs following washout incubated for 48 hrs in drug free medium by SYBR green 1-based fluorescence assay; format: functional, organism-based; method in brief: as §4
Plasmodium falciparum [19] = assay: Growth inhibition of chloroquine-sensitive Plasmodium falciparum 3D7 trophozoites at 10 uM treated for 24 hrs following washout incubated for 48 hrs in drug free medium by SYBR green 1-based fluorescence assay; format: functional, organism-based; method in brief: as §4
[20] = Inhibition of Plasmodium falciparum falcipain-2 using benzyloxycarbonyl-Phe-Arg-7-amino-4-methyl coumarin hydrochloride as substrate preincubated for 10 mins prior substrate addition by fluorimetric assay
Method in brief: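 Recombinant falcipain-2 (2 μg) was preincubated 10 min at room temperature with or without compound, in triplicate. Buffer was 100 mM sodium acetate pH 5.5 with 10 mM DTT and 1% final DMSO. Z-Phe-Arg-AMC was then added at 10 μM final. AMC release was read at ex 355/em 460 nm. IC50 was taken by visual matching of 50% inhibition.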

Plasmodium falciparum [21] = assay: Antimalarial activity against ring stage chloroquine-resistant Plasmodium falciparum Dd2 infected in human O positive erythrocytes after 48 hrs by SYBR green 1 fluorescence assay; format: functional, organism-based; conditions: Dd2, 48 h
Method in brief: (§7)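 Ring-stage cultures were sorbitol-synchronized in O+ human erythrocytes in RPMI 1640 with 0.5% Albumax, hypoxanthine and gentamicin, then plated at 2% hematocrit and 1% parasitemia. Drugs were tested at 0–100 μM (final DMSO 0.4%) in triplicate for 48 h at 37 °C under 5% O2/5% CO2/90% N2. Read-out was SYBR Green I (ex 497/em 520 nm). IC50 was read visually as 50% growth inhibition, with chloroquine as control.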

Plasmodium falciparum [22] = assay: Reduction in parasitemia of ring stage chloroquine-sensitive Plasmodium falciparum 3D7 at 10 uM after 48 hrs by Giemsa staining; format: functional, organism-based
Plasmodium falciparum [23] = assay: Induction of apoptosis in ring stage chloroquine-sensitive Plasmodium falciparum 3D7 assessed as nuclear condensation at 10 uM at 24 hrs by Giemsa staining
Plasmodium falciparum [24] = assay: Growth inhibition of ring stage chloroquine-sensitive Plasmodium falciparum 3D7 at 10 uM treated for 24 hrs followed by washout measured after 72 hrs by Giemsa staining; format: functional, organism-based
Method in brief: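 Synchronized 3D7 ring cultures were exposed for 18, 24 or 48 h, then washed free of drug. Cultures were kept under normal conditions to 96 h total. Giemsa-stained thin smears were read by counting 3000 cells; inhibition is relative to the matching drug-free control.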

Plasmodium falciparum [25] = assay: Induction of apoptosis in ring stage chloroquine-sensitive Plasmodium falciparum 3D7 assessed as chromatin fragmentation at 10 uM at 18 hrs by Hoechst 33342 staining; format: functional, organism-based
Plasmodium falciparum [26] = assay: Induction of apoptosis in chloroquine-sensitive Plasmodium falciparum 3D7 trophozoites assessed as chromatin fragmentation at 10 uM at 18 hrs by Hoechst 33342 staining; format: functional, organism-based; method in brief: as §3
Plasmodium falciparum [27] = assay: Induction of apoptosis in ring stage chloroquine-sensitive Plasmodium falciparum 3D7 assessed as disruption of mitochondrial membrane potential at 10 uM by JC-1 staining; format: functional, organism-based; method in brief: as §6
Plasmodium falciparum [28] = assay: Induction of internucleosomal fragmentation in chloroquine-sensitive Plasmodium falciparum 3D7 trophozoites at 10 uM at 24 hrs by Hoechst 33342 staining; format: functional, organism-based; method in brief: as §3
Plasmodium falciparum [29] = assay: Reduction in parasitemia of chloroquine-sensitive Plasmodium falciparum 3D7 trophozoites at 10 uM after 48 hrs by Giemsa staining; format: functional, organism-based
Plasmodium falciparum [30] = assay: Antimalarial activity against ring stage chloroquine-resistant Plasmodium falciparum INDO infected in human O positive erythrocytes after 48 hrs by SYBR green 1 fluorescence assay; format: functional, organism-based; method in brief: as §7

With `COc1cc(OC)c(OC)cc1/C=C/C(=O)c1ccc(/C=C/c2cc(OC)c(OC(C)=O)c(OC)c2)cc1` the Activity (Plasmodium falciparum [1]) was “Active”, the “growth inhibition (GI)” value (Plasmodium falciparum [2]) was “inactive” and the “growth inhibition (GI)” value (Plasmodium falciparum [3]) was “inactive”. The “growth inhibition (GI)” value (Plasmodium falciparum [4]) was “Active”, the Activity (Plasmodium falciparum [5]) was “Active” and the Activity (Plasmodium falciparum [6]) was “inactive”. For the same molecule, the IC50 (Plasmodium falciparum [7]) was 2200 nM, the “growth inhibition (GI)” value (Plasmodium falciparum [8]) was “Active” and the Activity (Plasmodium falciparum [9]) was “Active”. The inhibition (Plasmodium falciparum [10]) was “inactive”, the inhibition (Plasmodium falciparum [11]) was “inactive” and the “Ratio IC50” value [12] was 1. The “growth inhibition (GI)” value (Plasmodium falciparum [13]) was “inactive”, the selectivity ratio [14] was greater than 45.5 and the “Ratio IC50” value [15] was 0.9. The selectivity ratio [16] was greater than 45.5, the Activity (Plasmodium falciparum [17]) was “Active” and the “growth inhibition (GI)” value (Plasmodium falciparum [18]) was “Active”. For the same molecule, the “growth inhibition (GI)” value (Plasmodium falciparum [19]) was “Active”, the IC50 [20] was 25000 nM and the IC50 (Plasmodium falciparum [21]) was 2200 nM. For the same molecule, the Activity (Plasmodium falciparum [22]) was “Active”, the Activity (Plasmodium falciparum [23]) was “Active” and the “growth inhibition (GI)” value (Plasmodium falciparum [24]) was “Active”. The Activity (Plasmodium falciparum [25]) was “Active”, the Activity (Plasmodium falciparum [26]) was “Active” and the Activity (Plasmodium falciparum [27]) was “Active”. The Activity (Plasmodium falciparum [28]) was “Active”, the Activity (Plasmodium falciparum [29]) was “Active” and the IC50 (Plasmodium falciparum [30]) was 1980 nM.
